Data set [1] concerns the target T1, Mu-type opioid receptor (Homo sapiens, UniProt P35372). Nature of the data set: Antagonist activity at human mu opioid receptor transfected in CHO cells assessed as inhibition of […] [35S]GTPgammaS binding after 60 mins by scintillation counting analysis relative to control. It is filed as functional, cell-based. (In general: GTPγS resists hydrolysis and so accumulates on activated G proteins.)

The target in data set [2] is T2, Kappa-type opioid receptor (Homo sapiens, UniProt P41145). Nature of the data set: Agonist activity at human kappa opioid receptor transfected in CHO cells assessed as stimulation of [35S]GTPgammaS binding after 60 mins by scintillation counting analysis relative to control. In kind it is functional, cell-based. In a few lines: (§1)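 Membranes from CHO cells stably expressing human KOR (15 μg protein/tube) or MOR (7.5 μg protein/tube) were incubated for 60 min at 30 °C with 12 compound concentrations, 3 μM GDP and […] [35S]GTPγS. Nonspecific binding used 10 μM GTPγS. Filtration, scintillation counting; % stimulation over basal. ≥3 experiments, triplicate.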

The target of data set [3] is T1, Mu-type opioid receptor. Put plainly: Antagonist activity at human mu opioid receptor transfected in CHO cells assessed as inhibition of DAMGO-induced [35S]GTPgammaS binding after 60 mins by scintillation counting analysis relative to control. In kind it is functional, cell-based. In a few lines:
(§2)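 Membranes from CHO cells expressing human MOR (7.5 μg protein/tube) were incubated with test compound plus 200 nM DAMGO, 3 μM GDP and […] [35S]GTPγS. Incubation was 60 min at 30 °C in Tris/MgCl2/NaCl/EGTA buffer, pH 7.4. Bound label was measured by filtration and scintillation counting. At least 3 experiments, each in triplicate.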

Data set [4] has as its target T1, Mu-type opioid receptor. Put plainly: Agonist activity at human mu opioid receptor transfected in CHO cells assessed as stimulation of [35S]GTPgammaS binding after 60 mins by scintillation counting analysis relative to control. In kind it is functional, cell-based. The essentials: as §1
For data set [5], the target named is T2, Kappa-type opioid receptor. Nature of the data set: Agonist activity at human kappa opioid receptor transfected in CHO cells assessed as stimulation of [35S]GTPgammaS binding after 60 mins by scintillation counting analysis. In kind it is functional, cell-based. The essentials:
as §1

In data set [6] the target is T1, Mu-type opioid receptor. Nature of the data set: Antagonist activity at human mu opioid receptor transfected in CHO cells assessed as inhibition of DAMGO-induced [35S]GTPgammaS binding after 60 mins by scintillation counting analysis. It is filed as functional, cell-based. The essentials: as §2
In data set [7] the target is T1, Mu-type opioid receptor. Nature of the data set: Agonist activity at human mu opioid receptor transfected in CHO cells assessed as stimulation of [35S]GTPgammaS binding after 60 mins by scintillation counting analysis. In kind it is functional, cell-based. The essentials: as §1
The species named for data set [8] is Homo sapiens. Put plainly: Selectivity ratio of Ki for human delta opioid receptor to Ki for human kappa opioid receptor.
The species entered for data set [9] is Homo sapiens. Put plainly: Selectivity ratio of Ki for human mu opioid receptor to Ki for human kappa opioid receptor.
In data set [10] the target is Delta-type opioid receptor (Homo sapiens, UniProt P41143). Nature of the data set: Displacement of [3H]-naltrindole from human delta opioid receptor transfected in CHO cells after 3 hrs. It is filed as cell-based.
Data set [11] addresses T2, Kappa-type opioid receptor. Nature of the data set: Displacement of [3H]-U69593 from human kappa opioid receptor transfected in CHO cells after 60 mins. It is filed as cell-based.
In data set [12] the target is T1, Mu-type opioid receptor. Nature of the data set: Displacement of [3H]-DAMGO from human mu opioid receptor transfected in CHO cells after 60 mins. It is filed as cell-based. (In general: Loss of bound radioactivity is the signal in a displacement assay; it reports binding, not function.)
The subject of data set [13] is Rattus norvegicus. Nature of the data set: Toxicity in Sprague-Dawley rat assessed as suppression of intracranial self-stimulation reward function at 1 to 30 mg/kg, ip measured for 1 hr. Also noted: dose 1-30 mg/kg, route intraperitoneal. In kind it is organism-based. The settings on record: in vivo. The essentials:
(§3)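 Male Sprague-Dawley rats with lateral hypothalamic medial forebrain bundle electrodes were given test drug i.p. in increasing doses (n=6/cohort). One series was 0–4.0 mg/kg in 20% DMSO/water; the other was 1.0–30.0 mg/kg in 0.9% saline. ICSS thresholds and maximum response rates were measured over four 15-min rate-frequency trials after baseline. Results were expressed as 100 × post/pre-treatment.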

The test system of data set [14] is Rattus norvegicus. Nature of the data set: Reduction of reward potentiation effect of cocaine in ip dosed Sprague-Dawley rat assessed as blockade of cocaine-madiated reduction of intracranial self-stimulation threshold at 3 to 30 mg/kg administered for 15 mins prior to cocaine challenge measured 15 mins post dose and 1 hr post cocaine challenge. In kind it is functional, organism-based. The essentials: (§4)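 Male Sprague-Dawley rats carried medial forebrain bundle electrodes and were trained by the rate-frequency method to stable thresholds (n=6/cohort). Baseline came from three 15-min functions. Test drug was given i.p. in increasing doses: 0, 0.5, 1.0, 2.0 mg/kg, or 0, 3.0, 10.0, 30.0 mg/kg. […] Data were expressed as 100 × post/pre.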

In data set [15] the test system is Rattus norvegicus. Put plainly: Reduction of reward potentiation effect of cocaine in ip dosed Sprague-Dawley rat assessed as blockade of cocaine-madiated reduction of intracranial self-stimulation threshold administered for 15 mins prior to cocaine challenge measured 15 mins post dose and 1 hr post cocaine challenge. In kind it is functional, organism-based. In a few lines: as §4

Data set [16] has as its system Rattus norvegicus. Nature of the data set: Toxicity in Sprague-Dawley rat assessed as suppression of intracranial self-stimulation reward function at 4 mg/kg, ip measured over 15 to 60 mins. It is filed as organism-based. Also noted: dose 4 mg/kg, route intraperitoneal. The note with it: in vivo. In a few lines: as §3
Data set [17] relates to Rattus norvegicus. Nature of the data set: Toxicity in Sprague-Dawley rat assessed as suppression of intracranial self-stimulation reward function at 0.25 to 2 mg/kg, ip measured for 1 hr. It is filed as organism-based. Also noted: dose 0.25-2 mg/kg, route intraperitoneal. The settings on record: in vivo. The essentials: as §3

SMILES strings stand for the structures. Calls of active or inactive are those of the source.

T1 sequence (P35372 whole entry): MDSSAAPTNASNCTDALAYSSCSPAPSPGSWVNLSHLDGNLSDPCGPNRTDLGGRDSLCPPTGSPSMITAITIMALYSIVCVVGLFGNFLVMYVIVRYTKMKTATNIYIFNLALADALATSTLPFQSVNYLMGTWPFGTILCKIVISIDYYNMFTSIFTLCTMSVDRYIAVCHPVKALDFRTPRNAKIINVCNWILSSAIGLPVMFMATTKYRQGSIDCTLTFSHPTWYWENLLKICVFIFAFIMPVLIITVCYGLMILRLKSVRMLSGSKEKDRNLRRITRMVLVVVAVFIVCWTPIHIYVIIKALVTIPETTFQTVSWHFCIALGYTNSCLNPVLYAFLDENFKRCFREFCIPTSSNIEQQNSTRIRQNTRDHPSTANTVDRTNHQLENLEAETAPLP
Sequence of Delta-type opioid receptor (P41143 whole entry): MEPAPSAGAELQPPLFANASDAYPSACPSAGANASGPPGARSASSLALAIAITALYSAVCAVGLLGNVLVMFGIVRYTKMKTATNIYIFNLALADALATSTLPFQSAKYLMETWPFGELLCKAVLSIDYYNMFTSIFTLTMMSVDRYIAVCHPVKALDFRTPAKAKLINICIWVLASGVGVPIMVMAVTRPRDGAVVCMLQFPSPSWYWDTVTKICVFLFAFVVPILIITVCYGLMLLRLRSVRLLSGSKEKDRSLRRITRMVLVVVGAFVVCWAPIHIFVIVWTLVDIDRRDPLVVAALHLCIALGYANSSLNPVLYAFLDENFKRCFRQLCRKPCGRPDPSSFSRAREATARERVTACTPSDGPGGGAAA
T2 sequence (P41145 whole entry): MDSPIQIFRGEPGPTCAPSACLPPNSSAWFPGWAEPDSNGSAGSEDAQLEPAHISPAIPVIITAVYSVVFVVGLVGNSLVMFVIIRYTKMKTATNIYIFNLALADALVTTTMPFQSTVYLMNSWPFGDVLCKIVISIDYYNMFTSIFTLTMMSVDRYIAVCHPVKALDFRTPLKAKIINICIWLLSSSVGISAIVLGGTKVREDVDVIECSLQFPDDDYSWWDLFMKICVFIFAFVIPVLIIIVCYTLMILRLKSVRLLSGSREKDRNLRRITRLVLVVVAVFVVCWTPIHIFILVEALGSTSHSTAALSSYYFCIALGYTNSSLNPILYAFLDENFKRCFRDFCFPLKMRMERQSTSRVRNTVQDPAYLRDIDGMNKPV

As to `CNc1nc2c(s1)C[C@H]1[C@H]3Cc4ccc(O)cc4[C@@]1(CCN3CC1CC1)C2`, the Imax on Mu-type opioid receptor [1] was 27%; on Mu-type opioid receptor [3] it was 76%. In addition, the maximal effect (Emax) – broadly, the size of the effect at its maximum, as opposed to the concentration needed – in data set [2] is 85%; at Mu-type opioid receptor [4] it was 25%. Besides, the concentration giving a half-maximal response (EC50) – broadly, the concentration needed to bring the measured effect to its halfway point – in data set [5] is 1.3 nM; on Mu-type opioid receptor [7], 0.52 nM. For the same molecule, the 50% inhibitory concentration (IC50) (usually the point on the concentration scale where inhibition reaches its midpoint) on Mu-type opioid receptor [6] turned out to be 2.5 nM. Further, the Ratio Ki in the data set filed under Homo sapiens [8] was 5.1; in the data set listed under Homo sapiens [9] it was 1.7. Also, the inhibition constant Ki – broadly, a dissociation constant, usually derived from enzyme kinetics or from competition with a known ligand – in data set [10] came to 0.43 nM; in data set [11], 0.084 nM; at Mu-type opioid receptor [12], 0.14 nM.

With `COc1ccc2c(c1)[C@]13CCN(CC4CC4)[C@H](C2)[C@@H]1Cc1sc(N)nc1C3`, at Mu-type opioid receptor [1], the Imax entry is “inactive”. The Emax is 140% in data set [2] and 24% at Mu-type opioid receptor [4]. In addition, the Imax on Mu-type opioid receptor [3] amounted to 69%. The EC50 in data set [5] was 49 nM; at Mu-type opioid receptor [7] it was 39 nM. At Mu-type opioid receptor [6], the IC50 was 640 nM. In addition, the Ratio Ki in the data set listed under Homo sapiens [8] stood at 6.8; in the data set listed under Homo sapiens [9] it was 3.5. In addition, the Ki in data set [10] worked out at 13 nM; in [11], 1.9 nM; at Mu-type opioid receptor [12], 6.7 nM.

`Nc1nc2c(s1)C[C@H]1[C@H]3Cc4ccc(O)cc4[C@@]1(CCN3CC1CC1)C2`: the Imax at Mu-type opioid receptor [1] amounted to 49%. Besides, the Emax in [2] was 59%. Besides, the Activity result with Rattus norvegicus [13] is given as “Non-toxic”. The EC50 in [5] was 0.61 nM. Further, the result in the data set with Rattus norvegicus [14] was inactive.

Consider `COc1ccc2c(c1)[C@]13CCN(CC4CC4)[C@H](C2)[C@@H]1Cc1sc(NC(C)=O)nc1C3`, for which, on Mu-type opioid receptor [1], the Imax entry was “inactive”. Further, the maximal effect (Emax) in data set [2] stood at 120%; on Mu-type opioid receptor [4], 47%. In addition, the Imax at Mu-type opioid receptor [3] turned out to be 60%. Besides, the EC50 in [5] amounted to 140 nM; on Mu-type opioid receptor [7], 80 nM. Moreover, the IC50 at Mu-type opioid receptor [6] was determined as 500 nM. In addition, the Ratio Ki in the data set listed under Homo sapiens [8] came to 0.51; in the data set filed under Homo sapiens [9], 0.73. Also, the Ki in data set [10] is 4.6 nM; in data set [11], 9 nM; at Mu-type opioid receptor [12], 6.6 nM.

Turning to `Oc1ccc2c(c1)[C@@]13CCCC[C@H]1[C@@H](C2)N(CC1CCC1)CC3` [BUTORPHAN], the Activity result was “Dose-dependent effect” in the data set on Rattus norvegicus [15], “Toxic” in the data set with Rattus norvegicus [16] and “Non-toxic” in the data set on Rattus norvegicus [17].

Consider `Nc1nc2cc3c(cc2s1)C[C@@H]1[C@@H]2CCCC[C@]32CCN1CC1CC1`, for which the Imax result at Mu-type opioid receptor [1] is “inactive”.

`CNc1nc2c(s1)C[C@H]1[C@H]3Cc4ccc(OC)cc4[C@@]1(CCN3CC1CC1)C2`: the Imax entry on Mu-type opioid receptor [1] is “inactive”. For the same molecule, the maximum response (Emax) in [2] is 140%; on Mu-type opioid receptor [4] it was 28%. Moreover, the Imax at Mu-type opioid receptor [3] is 76%. The concentration giving a half-maximal response (EC50) in [5] was 97 nM; at Mu-type opioid receptor [7], 51 nM. In addition, on Mu-type opioid receptor [6], the IC50 was determined as 650 nM. Moreover, the Ratio Ki in the data set filed under Homo sapiens [8] came out at 0.44; in the data set filed under Homo sapiens [9] it was 2.7. Also, the Ki in data set [10] was 1.6 nM; in [11], 3.6 nM; on Mu-type opioid receptor [12], 9.6 nM.

The values are drawn from ChEMBL document CHEMBL3085732, “Synthesis and pharmacological evaluation of aminothiazolomorphinans at the mu and kappa opioid receptors” (J Med Chem, 2013).
